Assay [1] addresses T1, DNA topoisomerase 1 (Homo sapiens) (UniProt P11387).
T1 sequence (whole entry): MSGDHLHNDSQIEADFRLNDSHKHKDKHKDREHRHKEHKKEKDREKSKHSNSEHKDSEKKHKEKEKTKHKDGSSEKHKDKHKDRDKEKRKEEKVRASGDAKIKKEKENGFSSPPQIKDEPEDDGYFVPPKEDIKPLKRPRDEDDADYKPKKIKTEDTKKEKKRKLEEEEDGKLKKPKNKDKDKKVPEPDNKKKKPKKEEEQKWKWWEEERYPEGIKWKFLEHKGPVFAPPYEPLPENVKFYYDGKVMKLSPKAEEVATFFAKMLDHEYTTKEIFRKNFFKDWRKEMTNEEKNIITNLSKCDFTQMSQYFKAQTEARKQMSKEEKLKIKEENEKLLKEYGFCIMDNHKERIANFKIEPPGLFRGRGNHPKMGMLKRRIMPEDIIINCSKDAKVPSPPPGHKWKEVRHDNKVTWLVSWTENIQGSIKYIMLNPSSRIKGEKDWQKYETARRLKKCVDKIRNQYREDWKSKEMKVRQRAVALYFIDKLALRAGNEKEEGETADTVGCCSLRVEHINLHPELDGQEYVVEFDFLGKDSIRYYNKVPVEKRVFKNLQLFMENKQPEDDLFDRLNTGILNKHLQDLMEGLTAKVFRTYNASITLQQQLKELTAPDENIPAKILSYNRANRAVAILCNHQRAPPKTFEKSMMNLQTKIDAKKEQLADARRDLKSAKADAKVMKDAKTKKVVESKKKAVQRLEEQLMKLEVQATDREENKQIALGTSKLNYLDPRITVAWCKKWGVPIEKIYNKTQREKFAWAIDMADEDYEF
The assay can be described thus: Inhibition of human topoisomerase 1-mediated relaxation of supercoiled pBR322 DNA at 50 to 400 uM after 15 to 30 mins by agarose gel electrophoresis. In a few lines:
(§1)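 Supercoiled pBR322 (0.3 μg) relaxed by human Topo I (1 unit, 30 min; or 2 units, 15 min) or calf thymus Topo I (0.5 unit, 15 min), 37 °C. Buffer: 50 mM Tris-HCl pH 7.5, 1 mM MgCl2, 1 mM DTT, 50 μg/mL BSA. Stopped with 25 mM EDTA. Run on 1.2% agarose in TAE, ethidium-stained and quantified. IC50 taken from these gels.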

Assay [2] has as its target T1, DNA topoisomerase 1 (Homo sapiens). The assay can be described thus: Dissociation of human topo 1-CPT-DNA ternary complex assessed as reduction in nicked DNA formation measuring remaining ternary complex at 150 uM after 20 mins by two-step DNA cleavage assay. In a few lines: (§2)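 Topo I with 7.5 μM CPT on relaxed plasmid DNA (6-fold scaled cleavage mix: 50 mM Tris-HCl pH 7.5, 1 mM MgCl2, 1 mM DTT, BSA), 37 °C 5 min. Then 150 μM SD8 or DMSO (2% final), continued at 37 °C. Aliquots taken at set times, stopped with 1% SDS, then EDTA/proteinase K 37 °C 15 min. Nicked DNA read on ethidium agarose gels.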

For assay [3] the target is unchanged. Description: Dissociation of human topo 1-CPT-DNA ternary complex assessed as reduction in nicked DNA formation at 150 uM by two-step DNA cleavage assay. Set-up: scale not given: the % may be the effect or the level left. In a few lines: as §2
Assay [4] concerns the target T2, Topoisomerase I (Bos taurus) (UniProt Q2HPH0).
T2 sequence (whole entry): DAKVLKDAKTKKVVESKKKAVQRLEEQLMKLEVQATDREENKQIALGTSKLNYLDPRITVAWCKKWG
The assay can be described thus: Inhibition of calf thymus topoisomerase 1-mediated relaxation of supercoiled pBR322 DNA after 15 mins by agarose gel electrophoresis. In a few lines:
as §1

Assay [5] addresses T1, DNA topoisomerase 1 (Homo sapiens). Description: Dissociation of human topo 1-CPT-DNA ternary complex assessed as reduction in nicked DNA formation at 160 uM after 10 mins by dilution DNA cleavage assay in presence of 2.5 uM CPT. Set-up: scale not given: the % may be the effect or the level left. The method, boiled down:
(§3)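 Topo I cleavage mix (0.6 μg relaxed plasmid, 5 units human Topo I, 2.5 μM CPT), 37 °C 5 min. Then diluted 10-fold in drug-free buffer or buffer holding 2.5 μM CPT, 160 μM SD8, or both, 37 °C 10 min. SDS/EDTA/proteinase K workup. Nicked DNA normalized to the undiluted control; mean and absolute deviation of two assays.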

Assay [6] has as its target T3, DNA topoisomerase 1 (Homo sapiens, UniProt P11387).
T3 sequence (P11387 whole entry): T1 sequence (whole entry)
The assay can be described thus: Inhibition of human topoisomerase 1-mediated relaxation of supercoiled pBR322 DNA after 15 to 30 mins by agarose gel electrophoresis. The method, boiled down:
as §1

In assay [7] the target is T1, DNA topoisomerase 1 (Homo sapiens). Description: Inhibition of human topoisomerase 1-mediated relaxation of supercoiled pBR322 DNA at 50 to 400 uM after 15 to 30 mins by agarose gel electrophoresis in presence of 1 mM magnesium. The method, boiled down:
(§4)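 Human Topo I relaxation of supercoiled pBR322 at 37 °C, run as the standard assay. Mg2+ raised up to 1 mM, NaCl up to 100 mM, or potassium glutamate up to 200 mM. Products resolved on agarose gels.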

Assay [8] has as its target DNA topoisomerase 2-alpha (Homo sapiens) (UniProt P11388). Description: Dissociation of human topo 2-etoposide-DNA ternary complex assessed as reduction in […] formation at 150 uM by two-step DNA cleavage assay. The method, boiled down: (§5)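 Human Topo II with 7.5 μM etoposide on relaxed plasmid DNA (50 mM Tris-HCl pH 8, 10 mM MgCl2, 10 mM DTT, 1 mM ATP, BSA; 6-fold scale), 37 °C 5 min. Then 150 μM SD8 or 2% DMSO at 37 °C. Timed aliquots stopped with 1% SDS, then EDTA/proteinase K 50 °C 60 min. Linear DNA quantified on ethidium agarose gels.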

The target in assay [9] is T1, DNA topoisomerase 1 (Homo sapiens). The assay can be described thus: Dissociation of human topo 1-CPT-DNA ternary complex assessed as reduction in nicked DNA formation at 160 uM after 10 mins by dilution DNA cleavage assay relative to untreated-control. Set-up: scale not given: the % may be the effect or the level left. In a few lines: as §3
The target is the same in assay [10]. The assay can be described thus: Dissociation of human topo 1-CPT-DNA ternary complex assessed as reduction in nicked DNA formation at 160 uM after 10 mins by dilution DNA cleavage assay. Set-up: scale not given: the % may be the effect or the level left. The method, boiled down:
as §3

The target is the same in assay [11]. Description: Inhibition of human topoisomerase 1-mediated plasmid DNA cleavage at 25 to 200 uM after 10 mins by agarose gel electrophoresis. In a few lines:
(§6)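 Relaxed plasmid (0.3 μg) with 5 units human Topo I at 37 °C for 10 min. Buffer: pH 7.5, 1 mM MgCl2. Stopped with 1% SDS, then 25 mM EDTA and 100 μg/mL proteinase K, 37 °C 15 min. Phenol extraction, 1.2% agarose gel with ethidium bromide at 2 V/cm for 12 h. 5 μM CPT reaction as control.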

Assay [12] has the same target. The assay can be described thus: Inhibition of human topoisomerase 1-mediated relaxation of supercoiled pBR322 DNA at 50 to 400 uM after 15 to 30 mins by agarose gel electrophoresis in presence of 200 mM potassium glutamate. In a few lines: as §4
Assay [13] addresses DNA topoisomerase 2-alpha (Homo sapiens) (UniProt P11388). Description: Inhibition of human topoisomerase 2-mediated plasmid DNA cleavage preincubated at 150 uM for 5 mins before addition of poison measured after 10 mins by agarose gel electrophoresis. The method, boiled down:
(§7)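 Two-step assay at 4-fold scale: Topo I or human Topo II with 150 μM SD8, 37 °C 5 min. Aliquots then given 7.5 μM CPT (Topo I) or 7.5 μM etoposide (Topo II), 37 °C 10 min. Stopped with 1% SDS, then proteinase K (Topo I 37 °C 15 min; Topo II 50 °C 60 min). Gel readout.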

The target in assay [14] is T1, DNA topoisomerase 1 (Homo sapiens). Description: Inhibition of human topoisomerase 1-mediated plasmid DNA cleavage preincubated at 150 uM for 5 mins before addition of poison measured after 10 mins by agarose gel electrophoresis. The method, boiled down:
as §7

Assay [15] has the same target. Description: Stimulation of human topoisomerase 1-mediated plasmid DNA cleavage at 25 to 200 uM after 10 mins by agarose gel electrophoresis. In a few lines:
as §6

The target of assay [16] is DNA topoisomerase 2-alpha (Homo sapiens) (UniProt P11388). Description: Inhibition of human topoisomerase 2-mediated relaxation of supercoiled pBR322 DNA at 50 to 400 uM after 30 mins by agarose gel electrophoresis. In a few lines:
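Human Topo II (2 units) relaxed 0.3 μg supercoiled pBR322 at 37 °C for 30 min. Stopped with 25 mM EDTA, 5 min. Analyzed on agarose gels.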

Assay [17] addresses T1, DNA topoisomerase 1 (Homo sapiens). The assay can be described thus: Inhibition of human topoisomerase 1-mediated relaxation of supercoiled pBR322 DNA at 50 to 400 uM after 15 to 30 mins by agarose gel electrophoresis in presence of 100 mM NaCl. The method, boiled down: as §4
For assay [18], the target named is DNA topoisomerase 2-alpha (Homo sapiens) (UniProt P11388). Description: Inhibition of human topoisomerase 2-mediated plasmid DNA cleavage at 25 to 200 uM after 10 mins by agarose gel electrophoresis electrophoresis. In a few lines:
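Relaxed plasmid (0.3 μg) with 5 units human Topo II and 1 mM ATP at 37 °C for 10 min. Buffer: pH 8, 10 mM MgCl2. Stopped with 1% SDS, then EDTA and proteinase K at 50 °C for 60 min. Extracted and run on ethidium agarose gels.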

Assay [19] has the same target. The assay can be described thus: Dissociation of human topo 2-etoposide-DNA ternary complex assessed as nicked DNA formation at 150 uM after 20 mins by two-step DNA cleavage assay. As to conditions: in the assay text read “linear DNA” for “nicked DNA”. The method, boiled down: as §5
The target in assay [20] is T1, DNA topoisomerase 1 (Homo sapiens). Description: Ratio of CPT IC50 to compound IC50 for human topoisomerase 1-mediated relaxation of supercoiled pBR322 DNA.

The structures appear in SMILES notation. Activity calls are given as the source filed them. The rule behind the calls is not given here.

Sequence of DNA topoisomerase 2-alpha (Homo sapiens) (P11388 whole entry): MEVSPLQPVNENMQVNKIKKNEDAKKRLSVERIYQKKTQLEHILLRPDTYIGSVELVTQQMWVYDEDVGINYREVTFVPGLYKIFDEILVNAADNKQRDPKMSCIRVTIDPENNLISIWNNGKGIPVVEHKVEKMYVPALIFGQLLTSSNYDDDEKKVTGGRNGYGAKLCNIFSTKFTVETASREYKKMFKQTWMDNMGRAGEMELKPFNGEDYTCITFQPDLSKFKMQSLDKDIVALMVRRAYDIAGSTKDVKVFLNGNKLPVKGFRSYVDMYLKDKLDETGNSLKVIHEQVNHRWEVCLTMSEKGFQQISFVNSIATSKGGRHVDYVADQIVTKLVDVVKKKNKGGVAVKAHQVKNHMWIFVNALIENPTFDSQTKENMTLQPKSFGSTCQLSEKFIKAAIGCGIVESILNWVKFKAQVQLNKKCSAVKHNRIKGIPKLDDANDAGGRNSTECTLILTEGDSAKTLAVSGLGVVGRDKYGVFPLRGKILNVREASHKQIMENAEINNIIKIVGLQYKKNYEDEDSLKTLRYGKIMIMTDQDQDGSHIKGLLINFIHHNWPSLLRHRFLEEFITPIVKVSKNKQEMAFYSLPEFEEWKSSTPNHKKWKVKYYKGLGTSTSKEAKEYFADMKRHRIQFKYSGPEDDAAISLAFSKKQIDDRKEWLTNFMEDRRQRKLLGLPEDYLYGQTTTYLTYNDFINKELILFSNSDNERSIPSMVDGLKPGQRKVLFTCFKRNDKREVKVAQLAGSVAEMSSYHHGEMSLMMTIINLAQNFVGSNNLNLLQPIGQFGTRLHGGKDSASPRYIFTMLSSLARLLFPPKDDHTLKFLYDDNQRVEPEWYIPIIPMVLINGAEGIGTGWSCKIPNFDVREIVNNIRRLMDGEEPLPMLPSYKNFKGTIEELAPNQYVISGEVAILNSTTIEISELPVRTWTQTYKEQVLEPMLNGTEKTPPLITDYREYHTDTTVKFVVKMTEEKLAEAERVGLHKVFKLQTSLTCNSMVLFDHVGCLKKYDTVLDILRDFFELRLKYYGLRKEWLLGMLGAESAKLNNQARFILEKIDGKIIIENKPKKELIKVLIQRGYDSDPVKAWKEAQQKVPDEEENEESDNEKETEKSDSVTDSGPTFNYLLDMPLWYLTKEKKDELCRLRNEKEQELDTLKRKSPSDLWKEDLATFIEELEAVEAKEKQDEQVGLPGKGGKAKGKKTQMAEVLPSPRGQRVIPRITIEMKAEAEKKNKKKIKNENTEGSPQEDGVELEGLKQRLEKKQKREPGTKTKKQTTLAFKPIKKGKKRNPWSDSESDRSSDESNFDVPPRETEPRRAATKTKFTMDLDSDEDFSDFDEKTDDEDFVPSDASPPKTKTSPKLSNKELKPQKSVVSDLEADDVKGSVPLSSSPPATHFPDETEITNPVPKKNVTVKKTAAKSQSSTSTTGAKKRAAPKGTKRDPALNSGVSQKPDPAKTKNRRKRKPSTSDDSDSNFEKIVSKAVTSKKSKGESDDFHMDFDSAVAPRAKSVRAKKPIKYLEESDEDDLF

The IC50 is the midpoint of a concentration-inhibition curve. `CC(=O)O[C@@H]1[C@@H](C)O[C@@H](c2ccc3c(c2O)[C@@H](O)[C@]24O[C@@]2(C3=O)[C@@]2(O)C(=O)C=C(C)C[C@@]2(O)C[C@@H]4O)C[C@H]1OC(=O)/C=C/C=C/C=C/C=C/C(=O)Nc1c(O)c2ccc(O)c(Cl)c2oc1=O` [SIMOCYCLINONE D8]: the inhibition entry in [1], in assay [4], in assay [7], in assay [11], in [12] and in assay [13] was “Active” throughout. Further, the inhibition entry in assay [14], in assay [16], in assay [17] and in assay [18] was “Active” throughout. Also, the Activity in assay [2] worked out at 53%; in assay [3], 40%; in assay [5], 46%; in [9], 20%; in assay [10], 55%; in assay [19], 107%. Besides, in [6], inhibition was half-maximal at 60 µM (IC50). For the same molecule, the outcome in assay [8] and in assay [15] was inactive. Also, in assay [20], the Ratio IC50 came out at 0.5.

Source of the values: ChEMBL document CHEMBL2163298, “Inhibition of human topoisomerases I and II by simocyclinone D8” (J Nat Prod, 2012).
